Screening data deposited in PubChem BioAssay by Sanford-Burnham Center for Chemical Genomics.
Scp-1 inhibitor = Scp-1 (human) phosphatase inhibition; Recombinant Scp1, phosphopeptide, malachite green phosphate absorbance; inhibition, % at 20 µM; 340,000 tested, 0.88% active; AID 493091;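 active = inhibition above about 50% at 20 µM, limit read from the data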;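 also: plate controls were DMSO wells with enzyme for no effect and wells lacking enzyme for full effect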
Target sequence (Q9GZU7 76-261 limits assumed): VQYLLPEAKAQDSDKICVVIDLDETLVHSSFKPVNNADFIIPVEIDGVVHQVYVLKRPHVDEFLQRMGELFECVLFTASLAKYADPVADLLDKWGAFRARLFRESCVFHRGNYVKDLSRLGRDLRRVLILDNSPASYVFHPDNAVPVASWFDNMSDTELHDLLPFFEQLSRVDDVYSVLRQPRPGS
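Test system – truncated SCP-1 phosphatase (76-261aa) · Reagent – Phosphorylated 17-residue peptide substrate · Incubation – 45 min room-temperature reaction, 5 min colour, 30 min stabiliser · Detection – colorimetric phosphate reagent with accelerator and stabiliser, absorbance at 630 nm · Measure – % inhibition at 20 µM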
STEP block = inhibitors of human striatal-enriched phosphatase STEP; P54829; recombinant STEP, OMFP fluorogenic substrate, fluorescence; inhibition, % at 20 µM; 360,000 tested, 0.25% active; AID 588621;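 active = inhibition at 20 µM, scaled per plate between control wells, above about 37%, limit read from the data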;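 also: 0% = DMSO with enzyme and substrate and 100% = substrate only without enzyme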
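material = STEP tyrosine phosphatase | reagent = fluorogenic phosphatase substrate OMFP at 25 µM final | doses = single compound dose of 20 µM, 1% DMSO final | schedule = 20 min reaction, room temperature, in the dark | measured by = fluorescence, 480/540 nm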
DNMT1 block = blocks human DNA methyltransferase DNMT1. inhibition (reported as % activation of signal), % at 10 µM. AID 588458. 360,000 tested, 0.83% active. DNMT1 molecular beacon, Hinp1I cleavage, fluorescence; in the data active = inhibition above about 50%
LMPTP inh = LMPTP (human) inhibition. inhibition, % at 20 µM. recombinant LMPTP-A, OMFP fluorogenic substrate, fluorescence intensity. 360,000 tested, 0.22% active;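 active = compounds that cut the enzyme signal by at least half of the control window in the single-dose screen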;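 also: plate controls were DMSO wells with enzyme plus substrate for no effect and substrate without enzyme for full effect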
Target sequence (P24666 whole entry, looked up): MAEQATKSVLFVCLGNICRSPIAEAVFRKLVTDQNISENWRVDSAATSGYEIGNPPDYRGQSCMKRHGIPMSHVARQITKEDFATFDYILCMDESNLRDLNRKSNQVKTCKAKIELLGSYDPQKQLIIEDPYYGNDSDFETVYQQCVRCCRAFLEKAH
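Test system – LMPTP-A enzyme · Amount – LMPTP-A at 0.625 nM final in the reaction · Buffer or medium – Bis-Tris pH 6.0, DTT, detergent · Reagent – OMFP 400 µM · Doses – single 20 µM dose · Schedule – reaction 50 min, room temperature, dark · Detection – fluorescence intensity of OMFP turnover product · Evaluation – percent inhibition versus substrate-only and uninhibited controls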
NadD inh = NadD (S. aureus) enzyme inhibition. purified NadD enzyme, colorimetric absorbance read-out. inhibition, % at 20 µM. 360,000 tested, 0.78% active. AID 602399; in the data active = inhibition above about 26%
SUMO1-SIM PPI = SUMO1-SIM interaction modulation. 360,000 tested, 0.33% active. P63165. inhibition, % at 20 µM. SUMO1 binding to a labelled peptide, TR-FRET, 1 h. AID 602429; in the data active = inhibition above about 37%
Target sequence (P63165 whole entry, looked up): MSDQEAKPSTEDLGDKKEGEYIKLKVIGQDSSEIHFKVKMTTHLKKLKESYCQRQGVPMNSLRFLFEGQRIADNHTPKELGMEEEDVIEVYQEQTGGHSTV
* hit, by the source's call; i = inactive; nt = no result shown; + = active, no number. Shown are actives, neighbours in structure and some others; about 2.4% of the full set was active somewhere.

SMILES | Scp-1 inhibitor | STEP block | DNMT1 block | LMPTP inh | NadD inh | SUMO1-SIM PPI
C[C@@H](c1ccccc1)N1C[C@@H](COCc2ccccc2)Oc2cc(N3CCC[C@H]3C(N)=O)ccc2S1(=O)=O | nt | nt | nt | 2.1 | -5.2 | 4.5
Cn1c(C(=O)OC(C(=O)NCC2CCCO2)c2cccnc2)cc2sccc21 (stereo not given) | 57.3* | 0.2 | 2.2 | 1.8 | -0.6 | -6.4
CCN(CC)C(=S)SCC(=O)Nc1nc(-c2ccccc2)c(-c2ccccc2)o1 | -12.8 | -1.3 | 1.6 | 3.7 | 7.6 | 4.1
CSc1nc(N(CCO)CCO)c2sc3nc(-c4ccco4)c4c(c3c2n1)CCC4 | 81.5* | 55.8* | 96.1* | 68.4* | 79.7* | 73.9*
C#CCOCCOCCOCCNc1nc(N2CCN(C(=O)[C@H](Cc3ccc(O)cc3)n3cc([C@@H](N)C(C)CC)nn3)CC2)nc(N2CCN(C(=O)[C@H](Cc3cc4ccccc4[nH]3)n3cc([C@@H](N)C(C)CC)nn3)CC2)n1 (stereo not given in full) | 12.4 | 1.1 | -11.1 | 3.5 | 33.8* | -51.0
C/C(CC(=O)NCc1ccco1)=N\NC(=O)C(c1ccccc1)c1ccccc1 | -3.0 | -1.9 | -1.6 | 1.7 | 6.5 | 49.2*
CC(=O)N1CCc2cc(S(=O)(=O)CCC(=O)N3CCN(c4cc(C)ccc4C)CC3)ccc21 | -5.2 | 1.8 | -0.3 | 0.6 | 3.0 | -1.3
O=C(NCCN1C(=O)S/C(=C\c2ccccc2F)C1=O)C1CCCN1C(=O)c1cccs1 (stereo not given) | -5.3 | 9.5 | 6.6 | 1.4 | 2.7 | -15.8
Cc1c(C(=O)NCc2ccc(F)cc2)sc(=O)n1Cc1ccc(C(=O)c2ccccc2)cc1 | nt | 1.1 | -5.5 | 3.8 | -1.3 | -0.9
COc1ccc(NC(=O)c2sc3ncnc(N4CCN(c5ccccn5)CC4)c3c2C)cc1Cl | 6.2 | 2.5 | -8.3 | 3.3 | 22.8 | -85.7
Cc1ncc(CO)c(/C=N/NC(=S)Nc2cccc(Cl)c2)c1O | -4.7 | 64.1* | -26.7 | 5.5 | 12.3 | 20.7
Nn1c(SCC(=O)Nc2c(F)cc(F)cc2Br)nnc1C1CCCCC1 | 0.3 | 4.5 | -46.3 | 0.3 | 10.3 | 46.1*
Cc1c(C(=O)OCC(C)C)[nH]c2c1C(=O)CC(c1ccco1)C2 (stereo not given) | 7.1 | 3.1 | 8.9 | 69.4* | 5.8 | 9.5
CN(C)/C=C1\C=C2C(=O)c3ccccc3N2C1=O | -15.9 | i | + | -72.0 | -4.0 | -158.2
Cc1nn(CCc2nn[nH]n2)c2nc(-c3ccc(C4CCCCC4)cc3)cc(C(F)(F)F)c12 | -7.4 | 0.9 | 8.7 | 3.0 | 28.4 | 40.2*
C#CCOCCOCCOCCNc1nc(N2CCN(C(=O)CCCCCCCCCCNC(=O)[C@H](CCCCN)n3cc(C)nn3)CC2)nc(N2CCN(C(=O)CCCCCCCCCCNC(=O)[C@@H]([C@H](C)CC)n3cc(CCCCCN)nn3)CC2)n1 | nt | 7.8 | -38.2 | 3.7 | 51.3* | 50.7*
C[n+]1c(-c2ccccc2)cc2c(=Cc3ccccc3)c3ccccc3n21 | 24.5 | 7.5 | 50.4* | 22.6 | 6.2 | -50.3
CCCCN1C(=O)C(C(=O)OCC)CC2=C1CCCC2=O (stereo not given) | -8.3 | -1.5 | 5.5 | -1.4 | 2.9 | 1.3
CCNC(=O)C1(c2ccccc2)CCCC1 | -5.0 | -1.6 | 1.9 | -1.2 | -4.1 | 3.6
Oc1ccc(N=Cc2ccc(OCc3ccccc3)cc2)cc1 | -10.6 | 3.0 | 27.9 | 12.1 | 0.0 | 63.2*
CC(=O)c1sc(Nc2nc3cc4c(cc3s2)OCO4)nc1C | -3.0 | 1.9 | -3.4 | 4.0 | -5.6 | 40.0*
CN(C)c1ccc(-c2nc3ccccn3c2/N=C/c2ccc(Br)cc2)cc1 | -8.0 | 41.9* | -19.1 | 1.1 | 1.5 | -16.7
C[C@@H]1CC[C@]2(C(=O)O)CC[C@]3(C)C(=CCC4[C@]56CC[C@@](O)(OC5)C(C)(C)C6CC[C@]43C)C2[C@H]1C (stereo not given in full) | -6.7 | 1.0 | -0.9 | 2.2 | 4.7 | -1.1
O=C(CCN1C(=O)/C(=C/c2cccs2)SC1=S)Nc1cccc(C(=O)O)c1 | 36.3 | 5.1 | 2.2 | 0.6 | 5.7 | -1.6
CC(C)NC(=O)C1(C)CCCN1Cc1ccccc1C#N (stereo not given) | nt | -3.5 | 2.2 | -0.6 | 0.7 | 1.3
SMILES | Scp-1 inhibitor | STEP block | DNMT1 block | LMPTP inh | NadD inh | SUMO1-SIM PPI
O=C(Cn1ccnc1[N+](=O)[O-])NCCO | nt | -0.6 | 0.4 | -0.8 | 3.1 | -13.5
O=[N+]([O-])c1ccc(O)c(/C=N/Nc2ncnc3c2cnn3-c2ccccc2)c1 | 11.5 | 10.4 | -21.5 | 50.1* | 17.9 | 19.4
Cc1ccc(Cl)cc1N1CCN(C(=O)Cn2ccc3ccccc3c2=O)CC1 | 0.5 | 2.5 | 0.7 | 0.2 | -6.8 | -2.3
COc1cc2c(cc1OC)C1(Nc3c-2c(-c2ccccc2)nn3-c2ccccc2)C(=O)Nc2ccccc21 (stereo not given) | 7.1 | -3.9 | -12.7 | 2.6 | 39.8* | 1.1
O=C(c1ccc2nc(-c3ccco3)c(-c3ccco3)nc2c1)N1CCN(c2ncccn2)CC1 | 94.6* | 9.1 | 28.4 | 25.9 | 26.1 | 34.0
CCN(CC)S(=O)(=O)c1ccc(C(=O)NC(=S)N2CCCCC2C)cc1 (stereo not given) | nt | 16.7 | 4.2 | -0.4 | -0.9 | 3.6
COc1ccc(N(CC(=O)NCc2cccs2)S(=O)(=O)c2ccc(C(C)=O)cc2)cc1 | nt | -3.0 | -3.8 | 0.6 | 2.5 | -6.6
Cc1cc(C(=O)NNC(=S)NC(C)c2ccccc2)c2ccccc2n1 (stereo not given) | -0.4 | 3.8 | -0.7 | -0.4 | 8.9 | 0.3
CCOc1cc(/C=N/NC(=O)C(=O)Nc2cc(Cl)ccc2C)ccc1O | -3.7 | -1.8 | -2.0 | -0.6 | -1.7 | -5.4
O=c1[nH]c(CN2CCN(c3ccccc3O)CC2)nc2scc(-c3ccccc3Cl)c12 | -10.6 | 0.1 | -6.7 | 1.6 | 11.6 | 2.4
CCN(CC)c1ccc2cc(-c3nc4ccccc4[nH]3)c(=O)oc2c1 | -1.1 | i | + | 2.9 | 7.2 | 1.1
O=C(CN1C(=O)/C(=C/c2ccccc2)SC1=S)NNC(=O)c1ccccc1O | 2.2 | -3.4 | -4.0 | 4.0 | 36.7* | -11.0
